Hits are enriched below; roughly 1.9% of the tested compounds scored in any of these assays.
M5 PAM = positive allosteric modulators of human muscarinic M5 receptor; P08912; CHO-K1 hM5, Fluo-8 calcium, ACh EC20 PAM; 0% = ACh EC20, 100% = ACh EC100; activation, % at 3 µM; actives 0.3% (n = 360,000); AID 624038;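 active = activation above the run cutoff, the mean activation of all test compounds plus 3 SD, cut at about 18% in these data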
Target sequence (P08912 whole entry, looked up): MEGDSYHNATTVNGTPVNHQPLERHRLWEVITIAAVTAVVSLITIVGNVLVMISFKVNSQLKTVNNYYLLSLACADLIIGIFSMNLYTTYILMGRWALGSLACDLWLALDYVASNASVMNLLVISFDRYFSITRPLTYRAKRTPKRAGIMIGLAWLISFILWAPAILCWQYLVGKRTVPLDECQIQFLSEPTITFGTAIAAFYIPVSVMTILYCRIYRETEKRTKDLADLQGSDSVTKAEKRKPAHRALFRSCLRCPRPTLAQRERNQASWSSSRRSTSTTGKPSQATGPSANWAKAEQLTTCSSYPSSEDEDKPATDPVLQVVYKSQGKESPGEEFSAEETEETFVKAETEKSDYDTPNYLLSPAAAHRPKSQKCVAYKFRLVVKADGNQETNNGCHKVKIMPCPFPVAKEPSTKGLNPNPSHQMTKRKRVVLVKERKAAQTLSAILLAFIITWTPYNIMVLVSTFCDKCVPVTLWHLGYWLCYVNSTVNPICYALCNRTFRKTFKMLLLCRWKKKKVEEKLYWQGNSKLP
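Replicates: One well per compound, no replicates | System: Human M5 receptor in CHO-K1 cells | Benchmarks: Low control EC20 acetylcholine (0%), high control EC100 acetylcholine (100%) | Probe or stimulus: Acetylcholine, EC20 level | Times: Fluo-8 loading 80 min at 37 °C plus 30 min room temperature | Signal: Intracellular calcium via Fluo-8 fluorescence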
M5 antag = antagonists of human muscarinic M5 receptor (CHRM5) | AID 624040 | CHO-hM5 cells, Fluo-8 calcium fluorescence, ACh EC80 | actives 0.59% (n = 360,000) | P08912 | inhibition, % at 3 µM;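 active = inhibition above a per-plate cutoff, the mean of that plate's test compounds plus 3 SD, cut at about 27% in these data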;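 also: 0% = acetylcholine EC80 with DMSO and 100% = DMSO without agonist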
M4 PAM = positive allosteric modulators of human muscarinic M4 receptor. AID 624126. activation, % at 3 µM. actives 0.4% (n = 360,000). CHO-K1 hM4/Gqi5, Fluo-8 calcium fluorescence, ACh EC20; 0% = ACh EC20, 100% = maximal ACh. P08173;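 active = activation above its plate's cutoff, the mean activation of sample wells plus 3 SD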
M5 ag = agonists of human muscarinic M5 receptor (CHRM5); CHO-K1 hM5 cells, Fluo-8 calcium fluorescence; 0% DMSO wells, 100% maximal acetylcholine response; activation, % at 3 µM; actives 0.19% (n = 360,000); AID 624037;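 active = activation above the run's mean over test compounds plus 3 SD, cut at about 23% in these data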;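 also: signal is peak over basal fluorescence ratio across the kinetic read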
CHRM4 antagonist = CHRM4 antagonism in calcium assay; CHO-hM4 cells, ACh EC80, Fluo-8 calcium fluorescence; P08173; actives 0.73% (n = 360,000); inhibition, % at 3 µM;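 active = inhibition above its plate's cutoff, the mean inhibition of sample wells plus 3 SD, cut at about 27% in these data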;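 also: 0% = acetylcholine EC80 with DMSO and 100% = DMSO without agonist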
M4 ag = agonists of human muscarinic M4 receptor (CHRM4); P08173; CHO-K1 hM4/Gqi5, Fluo-8 calcium fluorescence; vehicle 0%, full acetylcholine response 100%; activation, % at 3 µM; actives 0.14% (n = 360,000); AID 624127;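 active = activation above the run mean over all test wells plus 3 SD, cut at about 32% in these data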;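 also: peak over basal fluorescence ratio per well then scaled between controls; 0% = DMSO wells and 100% = acetylcholine at EC100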
* marks the source's active call; other numbers are inactive results.

SMILES	M5 PAM	M5 antag	M4 PAM	M5 ag	CHRM4 antagonist	M4 ag
CS(=O)(=O)N1CC2CCCN2c2ccc(C(F)(F)F)cc21 (stereo not given)	2	6	11	-3	-12	3
CC(=O)N1c2ccccc2NC2=C(C(=O)CCC2)C1c1ccco1 (stereo not given)	21*	11	19	8	-9	1
O=C(Cc1ccc(Cl)cc1)Nc1ccc(Cl)cn1	21*	-8	-2	0	-3	-1
CC1CCCN1CC#CC(O)(c1ccccc1)c1ccccc1 (stereo not given)	-31	99*	-17	-19	97*	0
Cc1nc2ccccc2nc(C)c1=NOCc1cccc(F)c1	5	10	0	0	-4	1
O=C(CCSCc1ccccc1Cl)N1CCN(c2cccc(Cl)c2)CC1	0	-11	23*	-1	-17	0
CCc1sc(C(=O)Nc2ncccc2C)cc1C	0	9	5	0	10	2
O=C(c1cc(Cl)cc(Cl)c1)N1CCC2CC1c1cc(N3CCCCC3)ccc12 (stereo not given)	-18	13	-12	-3	27*	-2
COc1ccccc1NC(=O)COC(=O)c1c(C)nn(-c2ccccc2)c1C	-31	17	-1	0	6	17
COC(=O)Cc1ccc(OC2(C)CCN(Cc3ccccc3OC(F)F)C2)cc1 (stereo not given)	-10	4	-11	-4	55*	0
O=C1NC(=Nc2ccccc2)SC1Cc1ccccc1 (stereo not given)	-11	27*	-4	-3	-2	18
Cn1cc(Cc2ccc(C(=O)N3CCCCC3)cn2)c2ccccc21	2	-9	5	0	-9	3
CN(CCN1CCOCC1)C(=O)CC1C(=O)NCCN1Cc1ccccc1C(F)(F)F (stereo not given)	-1	1	19*	-5	-13	1
CCN(CC)c1ccc(/C=C(/C#N)C(=O)NCc2ccccc2)o1	-18	9	-11	30*	8	13
OC(COC(c1ccccc1)c1ccccc1)CN1CCCCC1 (stereo not given)	-9	3	-4	-11	2	2
C/C(=N/OC(=O)c1c(-c2ccccc2Cl)noc1C)c1cnccn1	-33	4	-21	-15	34*	4
Cc1ccc(Oc2ncccc2C(=O)NCC(=O)O)cc1	21*	0	0	0	-11	0
CCOCC(=O)Nc1ccc([N+](=O)[O-])cc1OC	1	4	12	-3	-8	1
CCCc1nc2ccc(Cl)cn2c1Cc1ccsc1	3	-4	4	-5	-6	-2
COCCNC(=O)C1CCCN(Cc2ccccc2)CC1 (stereo not given)	0	7	4	-1	-12	0
O=C(Cn1nnc(-c2ccccc2NC(=O)c2cccs2)n1)Nc1ccccc1	21*	0	5	-1	-11	2
CC/C(CC(C)(C)c1ccccc1)=N\O	3	0	-5	-2	7	0
O=C1C=C(c2c(O)ccc3ccccc23)c2ccccc2C1=O	-5	17	-7	-3	47*	20
CC(C)C[C@H]1CNC(=O)C(=O)N1C[C@@H]1CCCN1C[C@H](Cc1ccc(O)cc1)N1C[C@H](Cc2ccccc2)N(CC2CCCCC2)C(=O)C1=O	-11	7	0	-3	37*	-1
COc1ccc(NC(=O)C(c2ccc(C#N)cc2)n2c(=O)c(-c3cc4ccccc4[nH]3)nc3ccccc32)cc1 (stereo not given)	-5	7	4	1	1	2
CCCCNc1c(-c2ccc(SC(C)CC)c(OC)c2)nc2ccc(Cl)cn12 (stereo not given)	-21	12	-12	-5	35*	2

From PubChem BioAssay
